Laboratory results reported in ChEMBL document CHEMBL1165977, “Novel analogues of Istaroxime, a potent inhibitor of Na(+),K(+)-ATPase: Synthesis, structure-activity relationship and 3D-quantitative structure-activity relationship of derivatives at position 6 on the androstane scaffold” (Bioorg Med Chem, 2010).
pIC50: −log10 of the molar value.

Experiments:
[1] = Inhibition of dog kidney Na+K+-ATPase assessed as hydrolysis of [32P]ATP; set-up: species or system Canis lupus familiaris
In short: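 Dog kidney Na+,K+-ATPase, isolated and purified by the Jørgensen method. Enzyme activity was read as % hydrolysis of 32P-ATP with versus without test compound. IC50 was obtained by nonlinear least-squares curve fitting, as the mean of two or three experiments.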

[2] = system: Cavia porcellus; test: Toxicity in guinea pig assessed as death at 0.16 ml/min, iv up to 90 mins; assay type: organism-based; details: in vivo, 1.5 h
In short: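 Anesthetized guinea pigs with a jugular vein cannula and an intubated trachea for spontaneous respiration. After stabilization, drug was infused iv at 0.16 mL/min until death or for up to 90 min. Vehicle was DMSO diluted in physiological solution to 1% DMSO final. Read-out was +dP/dt_max. ED80 (dose raising +dP/dt_max by 80%) came from the dose–response, and the doses giving maximum inotropy and death were recorded, giving the lethal dose/ED80 ratio.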

[3] = system: Cavia porcellus; test: Positive inotropic activity in iv dosed guinea pig atria assessed as concentration required to increase in […]; assay type: functional
[4] = species on record: Cavia porcellus; test: Positive inotropic activity in electrically driven guinea pig atria assessed as maximal concentration required to increase in […]; assay type: functional
[5] = system: Cavia porcellus; test: Positive inotropic activity in guinea pig atria assessed as increase in […] at 0.16 ml/min, iv; assay type: functional

SMILES | pIC50 [1] | other results
C[C@]12CC/C(=N\O[C@@H]3CCNC3)C[C@@H]1C(=O)C[C@@H]1[C@@H]2CC[C@]2(C)C(=O)CC[C@@H]12 | 7.59 | –
C[C@]12CC/C(=N\OCCN)C[C@@H]1C1(CC1)C[C@@H]1[C@@H]2CC[C@]2(C)C(=O)CC[C@@H]12 | 6.07 | –
COC[C@H]1C[C@@H]2[C@H](CC[C@]3(C)C(=O)CC[C@@H]23)[C@@]2(C)CC/C(=N\OCCN)C[C@H]12 | 6.30 | –
CNCCCO/N=C1\CC[C@@]2(C)[C@H](C1)/C(=N/OC)C[C@@H]1[C@@H]2CC[C@]2(C)C(=O)CC[C@@H]12 | 6.48 | –
COC(=O)[C@H]1C[C@@H]2[C@H](CC[C@]3(C)C(=O)CC[C@@H]23)[C@@]2(C)CC/C(=N\O[C@@H]3CCNC3)C[C@H]12.Cl | 6.80 | Activity [2]: Non-toxic; ED80 [3]: 11 µM/g; Activity [4]: 23 µM/g; Emax [5]: 164%
COC(=O)/C=C1\C[C@@H]2[C@H](CC[C@]3(C)C(=O)CC[C@@H]23)[C@@]2(C)CC/C(=N\OCCN)C[C@H]12 | 4.19 | –
C=C1C[C@@H]2[C@H](CC[C@]3(C)C(=O)CC[C@@H]23)[C@@]2(C)CC/C(=N\O[C@@H]3CCNC3)C[C@H]12 | 7.34 | –
C=C1C[C@@H]2[C@H](CC[C@]3(C)C(=O)CC[C@@H]23)[C@@]2(C)CC/C(=N\OCCCNC)C[C@H]12 | 6.24 | –
C#C[C@H]1C[C@@H]2[C@H](CC[C@]3(C)C(=O)CC[C@@H]23)[C@@]2(C)CC/C(=N\OCCN)C[C@H]12.Cl | 6.70 | Activity [2]: Non-toxic; ED80 [3]: 4.6 µM/g; Activity [4]: 9.9 µM/g; Emax [5]: 163%
C[C@]12CC/C(=N\O[C@@H]3CCNC3)C[C@@H]1[C@@H](CO)C[C@@H]1[C@@H]2CC[C@]2(C)C(=O)CC[C@@H]12 | 7.59 | –
C[C@H]1C[C@@H]2[C@H](CC[C@]3(C)C(=O)CC[C@@H]23)[C@@]2(C)CC/C(=N\OCCN)C[C@H]12.Cl | 6.52 | Activity [2]: Non-toxic; ED80 [3]: 3.1 µM/g; Activity [4]: 5.8 µM/g; Emax [5]: 203%
CNCCCO/N=C1\CC[C@@]2(C)[C@H](C1)C(=O)C[C@@H]1[C@@H]2CC[C@]2(C)C(=O)CC[C@@H]12 | 6.60 | –
C/C=C1\C[C@@H]2[C@H](CC[C@]3(C)C(=O)CC[C@@H]23)[C@@]2(C)CC/C(=N\OCCN)C[C@H]12 | 5.96 | –
C=C[C@H]1C[C@@H]2[C@H](CC[C@]3(C)C(=O)CC[C@@H]23)[C@@]2(C)CC/C(=N\OCCN)C[C@H]12 | 6.28 | –
COC(=O)[C@H]1C[C@@H]2[C@H](CC[C@]3(C)C(=O)CC[C@@H]23)[C@@]2(C)CC/C(=N\OCCN)C[C@H]12 | 6.39 | –
C[C@]12CC/C(=N\OCCN)C[C@@H]1[C@@H](O)C[C@@H]1[C@@H]2CC[C@]2(C)C(=O)CC[C@@H]12 | 6.28 | –
CO/N=C1\C[C@@H]2[C@H](CC[C@]3(C)C(=O)CC[C@@H]23)[C@@]2(C)CC/C(=N\OCCN)C[C@H]12.Cl | 7.77 | Activity [2]: Non-toxic; ED80 [3]: 2.4 µM/g; Activity [4]: 5.8 µM/g; Emax [5]: 183%
COC[C@@H]1C[C@@H]2[C@H](CC[C@]3(C)C(=O)CC[C@@H]23)[C@@]2(C)CC/C(=N\OCCN)C[C@H]12 | 5.52 | –
CNCCCO/N=C1\CC[C@@]2(C)[C@H](C1)[C@@H](C(N)=O)C[C@@H]1[C@@H]2CC[C@]2(C)C(=O)CC[C@@H]12 | 5.72 | –
C=CCO/N=C1\C[C@@H]2[C@H](CC[C@]3(C)C(=O)CC[C@@H]23)[C@@]2(C)CC/C(=N\OCCN)C[C@H]12 | 4.37 | –
C[C@]12CC/C(=N\OCCN)C[C@@H]1[C@@H](C(N)=O)C[C@@H]1[C@@H]2CC[C@]2(C)C(=O)CC[C@@H]12 | 6.20 | –
C[C@]12CC/C(=N\OCCN)C[C@@H]1/C(=C/CO)C[C@@H]1[C@@H]2CC[C@]2(C)C(=O)CC[C@@H]12 | 6.11 | –
C#C[C@H]1C[C@@H]2[C@H](CC[C@]3(C)C(=O)CC[C@@H]23)[C@@]2(C)CC/C(=N\OCCCNC)C[C@H]12 | 5.92 | –
COC[C@H]1C[C@@H]2[C@H](CC[C@]3(C)C(=O)CC[C@@H]23)[C@@]2(C)CC/C(=N\O[C@@H]3CCNC3)C[C@H]12.O=C(O)/C=C/C(=O)O | 6.49 | Activity [2]: Non-toxic; ED80 [3]: 6.8 µM/g; Activity [4]: 12 µM/g; Emax [5]: 201%
C[C@]12CC/C(=N\OCCN)C[C@@H]1[C@H](O)C[C@@H]1[C@@H]2CC[C@]2(C)C(=O)CC[C@@H]12 | 5.68 | –

SMILES | pIC50 [1] | other results
CCO[C@H]1C[C@@H]2[C@H](CC[C@]3(C)C(=O)CC[C@@H]23)[C@@]2(C)CC/C(=N\OCCN)C[C@H]12 | 5.51 | –
C=C1C[C@@H]2[C@H](CC[C@]3(C)C(=O)CC[C@@H]23)[C@@]2(C)CC/C(=N\OCCN)C[C@H]12 | 7.38 | –
C[C@]12CC/C(=N\OCCN)C[C@@H]1[C@H](CO)C[C@@H]1[C@@H]2CC[C@]2(C)C(=O)CC[C@@H]12 | 5.80 | –
CNCCCO/N=C1\CC[C@@]2(C)[C@H](C1)[C@@H](C)C[C@@H]1[C@@H]2CC[C@]2(C)C(=O)CC[C@@H]12.Cl | 6.04 | Activity [2]: Non-toxic; ED80 [3]: 8.1 µM/g; Activity [4]: 18 µM/g; Emax [5]: 213%
C#C[C@H]1C[C@@H]2[C@H](CC[C@]3(C)C(=O)CC[C@@H]23)[C@@]2(C)CC/C(=N\O[C@@H]3CCNC3)C[C@H]12.Cl | 6.96 | Activity [2]: Non-toxic; ED80 [3]: 3.7 µM/g; Activity [4]: 6 µM/g; Emax [5]: 147%
C[C@]12CC/C(=N\OCCN)C[C@@H]1[C@@H](CO)C[C@@H]1[C@@H]2CC[C@]2(C)C(=O)CC[C@@H]12.Cl | 6.74 | Activity [2]: Non-toxic; ED80 [3]: 1.8 µM/g; Activity [4]: 7.4 µM/g; Emax [5]: 166%
C[C@]12CC/C(=N\O[C@@H]3CCNC3)C[C@@H]1[C@@H](O[N+](=O)[O-])C[C@@H]1[C@@H]2CC[C@]2(C)C(=O)CC[C@@H]12 | 6.42 | –
CNCCCO/N=C1\CC[C@@]2(C)[C@H](C1)C1(CC1)C[C@@H]1[C@@H]2CC[C@]2(C)C(=O)CC[C@@H]12 | 5.89 | –
C[C@]12CC/C(=N\OCCN)C[C@@H]1[C@H](O[N+](=O)[O-])C[C@@H]1[C@@H]2CC[C@]2(C)C(=O)CC[C@@H]12 | 5.54 | –
CO/N=C1\C[C@@H]2[C@H](CC[C@]3(C)C(=O)CC[C@@H]23)[C@@]2(C)CC/C(=N\O[C@@H]3CCNC3)C[C@H]12 | 7.74 | –
C[C@]12CC/C(=N\OCCN)C[C@@H]1C(=C(F)F)C[C@@H]1[C@@H]2CC[C@]2(C)C(=O)CC[C@@H]12 | 6.72 | –
C[C@H]1C[C@@H]2[C@H](CC[C@]3(C)C(=O)CC[C@@H]23)[C@@]2(C)CC/C(=N\O[C@@H]3CCNC3)C[C@H]12 | 6.47 | –
CC(=O)N[C@H]1C[C@@H]2[C@H](CC[C@]3(C)C(=O)CC[C@@H]23)[C@@]2(C)CC/C(=N\OCCN)C[C@H]12 | 4.35 | –
CO[C@@H]1C[C@@H]2[C@H](CC[C@]3(C)C(=O)CC[C@@H]23)[C@@]2(C)CC/C(=N\OCCN)C[C@H]12 | 5.82 | –
C[C@]12CC/C(=N\OCCN)C[C@@H]1[C@@H](C(=O)O)C[C@@H]1[C@@H]2CC[C@]2(C)C(=O)CC[C@@H]12 | 4.80 | –
C[C@]12CC/C(=N\O[C@@H]3CCNC3)C[C@@H]1C(=C(F)F)C[C@@H]1[C@@H]2CC[C@]2(C)C(=O)CC[C@@H]12.Cl | 7.68 | Activity [2]: Non-toxic; ED80 [3]: 6.7 µM/g; Activity [4]: 18 µM/g; Emax [5]: 244%
C[C@]12CC/C(=N\O[C@@H]3CCNC3)C[C@@H]1C1(CC1)C[C@@H]1[C@@H]2CC[C@]2(C)C(=O)CC[C@@H]12 | 6.66 | –
C[C@]12CC/C(=N\OCCN)C[C@@H]1/C(=C/C#N)C[C@@H]1[C@@H]2CC[C@]2(C)C(=O)CC[C@@H]12 | 5.77 | –
C[C@]12CC/C(=N\OCCN)C[C@@H]1[C@@H](C#N)C[C@@H]1[C@@H]2CC[C@]2(C)C(=O)CC[C@@H]12 | 5.96 | –
CNCCCO/N=C1\CC[C@@]2(C)[C@H](C1)[C@@H](COC)C[C@@H]1[C@@H]2CC[C@]2(C)C(=O)CC[C@@H]12 | 5.70 | –
C[C@]12CC/C(=N\OCCN)C[C@@H]1[C@@]1(CO1)C[C@@H]1[C@@H]2CC[C@]2(C)C(=O)CC[C@@H]12 | 6.04 | –
C[C@@H]1C[C@@H]2[C@H](CC[C@]3(C)C(=O)CC[C@@H]23)[C@@]2(C)CC/C(=N\OCCN)C[C@H]12 | 5.22 | –
CCO/N=C1\C[C@@H]2[C@H](CC[C@]3(C)C(=O)CC[C@@H]23)[C@@]2(C)CC/C(=N\OCCN)C[C@H]12 | 5.77 | –
CNCCCO/N=C1\CC[C@@]2(C)[C@H](C1)[C@@H](C(=O)OC)C[C@@H]1[C@@H]2CC[C@]2(C)C(=O)CC[C@@H]12 | 5.40 | –
C[C@]12CC/C(=N\OCCN)C[C@@H]1[C@]1(CO1)C[C@@H]1[C@@H]2CC[C@]2(C)C(=O)CC[C@@H]12 | 6.06 | –
